From ChEMBL document CHEMBL4513216, “Probing the Open Global Health Chemical Diversity Library for Multistage-Active Starting Points for Next-Generation Antimalarials” (ACS Infect Dis, 2020) come the findings set out here.

The data set is described as follows: Toxicity liver stage against HepG2, at 10uM. The class given is cell-based. Set-up: test concentration 10 uM, cell line HepG2-A16-CD81EGFP. The settings on record: human, HepG2-A16-CD81EGFP cells; read-out: INHIBITION
The gist of the method:
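Uninfected HepG2-A16-CD81EGFP cells, 3 × 10^3 per well, 1536-well, plated on prespotted compound at 10 μM final, parasite-free screening media added to match infected plates; puromycin 10 μM positive, DMSO 0.5% negative; run in parallel with 48 h PbLuc assay at 37 °C, 5% CO2; viability by CellTiter-Glo luminescence, normalized to controls.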

Consider `Cc1csc(C2CCCCN2C(=O)CN(C)Cc2ccccc2)n1` (configuration not stated), for which the cytotoxicity at 10 µM is 2.62%. Regarding `CC(NCc1ccncc1)c1cc2c(cc1Br)OCCO2` (configuration not stated), the cytotoxicity at 10 µM was -1.41%. With `CCC(C)NC(=O)c1nn(C)c(NC(=O)c2ccccc2OC)c1F` (configuration not stated), the cytotoxicity at 10 µM is -6.24%. For the compound `Cc1ccc(-c2nn(-c3cccc(F)c3)cc2CN(CCO)CCO)o1`, the cytotoxicity at 10 µM was found to be 8.43%. Take `CCC(C)N(Cc1cccnc1)C(=O)c1ccc(NS(=O)(=O)CC)cc1` (configuration not stated): the cytotoxicity at 10 µM was found to be 7.1%. Then `N#CC1(NC(=O)COC(=O)Cn2cccn2)CCCC1`, with 8.89%. On to `Cc1cc(Oc2ccc(NC(=O)C3CC3)cc2)cc(C2CCNCC2)n1`, for which the cytotoxicity at 10 µM is -6.18%. The figure for `NS(=O)(=O)CCNC(=O)c1cc2ccccc2nc1N1CCCC1` is -10.7%; for `Cc1ccc(CSCCn2nc3ccccn3c2=O)cc1` it is 5.64%. The figure for `COCC(c1cccc(C(F)(F)F)c1)N(C)C(=O)c1cc(C)no1` (configuration not stated) is 0.0161%; for `COc1ccc(CN2CCC(O)(CN3CCCCC3)C2)c(C)c1` (configuration not stated) it is 7.5%; for `COC(=O)c1cc(CN2CCC(c3noc(C)n3)CC2)c(C)s1` it is -7.12%. On to `c1cnn(CCCO[C@@H]2CN(C3CCOCC3)[C@@H]3CCCO[C@@H]32)c1`, for which the cytotoxicity at 10 µM was 4.56%. The figure for `CN1CCCCc2c1nc1c(c2N)CCCC1` is -0.675%; for `O=C(c1ccc(-c2ccc(O)nc2)s1)N1CCCCCC1` it is 4.51%. For `Cc1ccc(NC2CCN(C(=O)c3cncnc3C)CC2)nn1`, the cytotoxicity at 10 µM is -3.04%.

Regarding `O=C(CN(C1=NCCCCC1)c1ccc(Cl)cc1)c1ccccc1`, the cytotoxicity at 10 µM came to 12.2%. The figure for `Cc1nn(C)c2ncnc(N3CCCC(C)(O)C3)c12` (configuration not stated) is 0.541%; for `Cc1noc(CNC(=O)CN(C)c2nc3ccccc3s2)n1` it is -2.43%. On to `CC(C)C[C@@H]1N[C@H](C(=O)NC2CCOCC2)Cc2c[nH]c3cccc1c23`, for which the cytotoxicity at 10 µM worked out at 8.24%.

With `Cc1nc(CNC(=O)C(C)Oc2ccccc2F)no1` (configuration not stated), the cytotoxicity at 10 µM is 5.43%. For the compound `Cn1ccnc1COc1ccc(CO)cc1`, the cytotoxicity at 10 µM was -5.05%.

On to `O=C(c1ccco1)N1CCN2C[C@H](OCc3cccnc3)C[C@H]2C1`, for which the cytotoxicity at 10 µM was -77%. Consider `CN(C)C(=O)c1ccc2c(c1)N(C)C(CC(=O)NCc1ncc[nH]1)CO2` (configuration not stated), for which the cytotoxicity at 10 µM is -5.93%.

On to `CCc1ccc(C(=O)NC2CCc3nc(C)cn3C2)o1` (configuration not stated), for which the cytotoxicity at 10 µM is -8.45%.

For the compound `O=C1CC2(CCCCN2C(=O)c2ccncc2)CN1CC1CC1` (configuration not stated), the cytotoxicity at 10 µM was 2.17%. The figure for `CCCc1cnc(C)nc1N1CCC(Cc2cccc(C(N)=O)c2)C1` (configuration not stated) is 3.52%. The figure for `c1ncc2c(n1)CN(c1ncnc3[nH]ccc13)CC2` is -4.28%; for `COC(=O)N1CC2=CC(C)(C)COc3ccc(OC)c(c32)C1` it is 5%. With `CSc1ccccc1C(C(=O)O)N1CCN(Cc2ccccn2)CC1` (configuration not stated), the cytotoxicity at 10 µM is -36.2%. Then `COc1cc(CNCC(O)c2ccccc2F)cc2c1OCO2` (configuration not stated), with -5.53%; and `O=C(Nc1cccnc1)[C@@H]1CCO[C@@H]2CCN(Cc3cccnc3)C[C@@H]21`, with 4.78%; and `CC(=O)N1CCC(n2ccc(-c3cnc(N4CCOCC4)nc3)n2)CC1`, with -10.4%. The figure for `Cc1ccccc1C(=O)N1CC[C@@H](N(C)C)[C@@H]1Cc1cnn(C)c1` is -71%; for `Cc1cnn(CC2CN(CCS(=O)(=O)C(F)(F)F)CCO2)c1` (configuration not stated) it is 2.5%. Then `CC(C)(C)c1ncc(C(=O)NCCNC(=O)c2ccccc2)s1`, with -8.08%. Consider `Cc1nc(N2CCCC2)ncc1-c1cc(O)nc(NCC2CCCO2)n1` (configuration not stated), for which the cytotoxicity at 10 µM was 0.723%. Then `COCC(C)NC(=O)N1CCN(S(C)(=O)=O)CC1` (configuration not stated), with -6.53%; and `c1ccc(CN2CCC3(CC2)CCN(Cc2cccs2)C3)nc1`, with 4.17%; and `Cc1cc(N2CCOCC(Cc3ccc4[nH]ccc4c3)C2)ncn1` (configuration not stated), with -3.77%.

As to `N#Cc1ccc(CN2CCCC2Cn2cccn2)cc1` (configuration not stated), the cytotoxicity at 10 µM is -2.96%.

Take `CCS(=O)(=O)CCNc1nc(C2CCCC2)nc2c1cnn2C`: the cytotoxicity at 10 µM was 9.35%.

For `NC(=O)N1CCC2(CC1)CC(=O)N(CC1CCCO1)c1ccccc12` (configuration not stated), the cytotoxicity at 10 µM came out at 5.56%. With `COCCCN1CCC(NC(=O)C(C)C)CC1`, the cytotoxicity at 10 µM was -11.9%.

With `CC(C)N(CC(N)=O)CC(=O)N(C1=CCCCC1)C1CC1`, the cytotoxicity at 10 µM was -0.429%. Then `CN1CCC(CNC(=O)c2ccc(O)nc2)c2ccccc21` (configuration not stated), with 13.9%; and `O=C(NCC1(O)CCOc2ccccc21)Nc1ccc2c(c1)OCO2` (configuration not stated), with -5.12%; and `Cc1ncsc1C(=O)NCCOc1ncc(Cl)cc1Cl`, with 7.67%. Then `CCc1ocnc1C(=O)N1CCC2(CC1)OCC(C)O2` (configuration not stated), with 4.44%; and `Cn1cnnc1C1CCN(c2cncc(-n3cccn3)n2)CC1`, with -8.37%.

Turning to `Cc1nc(C2CCCN2Cc2cc(=O)n(C)c(=O)n2C)no1` (configuration not stated), the cytotoxicity at 10 µM is -0.222%. Turning to `CC(C)CNC(=O)c1ccc(NC(=O)NC(C)(C)CO)cc1Cl`, the cytotoxicity at 10 µM was 6.27%. Turning to `CNS(=O)(=O)c1ccccc1N1CCN(C(C)C(=O)OC)CC1` (configuration not stated), the cytotoxicity at 10 µM came out at 0.375%.

For the compound `CNC(=O)[C@H]1C[C@@H]2CN(C(=O)c3ccoc3)C[C@@H]2N1S(C)(=O)=O`, the cytotoxicity at 10 µM is -3.88%. The figure for `Cn1cc(C(=O)N2CCCC(Cc3nccs3)C2)cn1` (configuration not stated) is 3.83%. Then `COc1ccc(C(C)NCCc2ccc(NC(C)=O)cc2)c(OC)c1` (configuration not stated), with 4.49%. The figure for `COc1ccc2c(O)c(NC(=O)NCC3CC3)cnc2c1` is -0.799%; for `CNC(=O)[C@@H]1CC[C@@H]2[C@@H](CCN2Cc2ccccc2F)O1` it is 8.1%; for `CCOC(=O)c1c(NC(=O)C2CCN(C(C)=O)CC2)sc(C)c1CC` it is 10.9%. For the compound `COc1ccc(OC)c(CN(C(=O)c2ccc(C)[nH]c2=O)C2CC2)c1`, the cytotoxicity at 10 µM is -1.59%. The figure for `Cc1cnn(CC2CCCCN2C(=O)Cc2c(C)noc2Cl)c1` (configuration not stated) is -5.43%; for `Cc1cccc(C)c1-n1nnnc1C1(NCc2ccco2)CCCC1` it is 12.9%. Then `CC(Cn1cccn1)NC(=O)N1CCN(Cc2ccncc2)CC1` (configuration not stated), with -20.8%; and `CC(C)c1cc(NCC(O)CO)n2nccc2n1` (configuration not stated), with -24.8%. Turning to `Nc1nc(CN2CCOC(Cn3cccn3)C2)nc2ccccc12` (configuration not stated), the cytotoxicity at 10 µM is -20.4%. For `CC(C)CCN1CCN(CC(=O)Nc2ccc3nsnc3c2)CC1`, the cytotoxicity at 10 µM was -0.216%.

Take `O=S(=O)(c1ccc2c(c1)CCC2)N1CCCC(Cn2cncn2)C1` (configuration not stated): the cytotoxicity at 10 µM worked out at 4.19%.

As to `Cc1ccc(C(=O)NCC(O)CN2CCCC2=O)c(C)c1` (configuration not stated), the cytotoxicity at 10 µM is -6.68%.

Take `Cc1ccc(N2CC[C@@]3(O)CCN(S(C)(=O)=O)C[C@H]3C2)nn1`: the cytotoxicity at 10 µM was 7.99%. The figure for `Cc1nc(CN(C)C2CCN(CC3CCOCC3)C2)no1` (configuration not stated) is -4.68%; for `O=C1C[C@H]2[C@@H](CCN2Cc2ccccn2)N1Cc1cccnc1` it is 4.88%; for `C[C@@H]1CN(c2cc(N3CCC(O)CC3)ncn2)C[C@@]1(O)C1CC1` it is -1.79%. On to `COc1cc(NC(=O)c2ccc(F)cc2Cl)c(C(=O)N(C)C)cc1OC`, for which the cytotoxicity at 10 µM is -11.1%. In the case of `COc1ccc(Br)c(C(=O)N2CCCC(c3nc(C)no3)C2)c1` (configuration not stated), the cytotoxicity at 10 µM amounted to 7.08%. Take `CN1CCCN(C(=O)NCCNc2ncccn2)CC1`: the cytotoxicity at 10 µM is -16.7%. The figure for `CN(C)CCCNc1ncnc2cccc(F)c12` is 9.66%. `N#CCc1ccc(NC(=O)Cn2cc(I)cn2)cc1`: the cytotoxicity at 10 µM was 8.44%.

Consider `Clc1ccccc1CCN1CCN(c2ccc3nncn3n2)CC1`, for which the cytotoxicity at 10 µM turned out to be 1.78%. The figure for `CCOc1ccc(CN2CCC3(CC2)CNC(=O)C3)cn1` is 0.987%; for `COc1cc2nc3n(c(=O)c2cc1OC)CCN(C(C)=O)CC3` it is -2.65%; for `Cc1ccc(C2CN(Cc3cnc(-c4cccnc4)s3)CCO2)o1` (configuration not stated) it is -10.9%. With `CC(C)NC(=O)NCCn1nc(C(F)(F)F)n(C)c1=O`, the cytotoxicity at 10 µM was -0.173%.

As for `Cc1cn[nH]c1C1CCCN1Cc1ccc(F)c(F)c1` (configuration not stated), the cytotoxicity at 10 µM was determined as 4.14%.

For the compound `OCCN1CCN(Cc2cc3c(cc2Br)OCCO3)CC1`, the cytotoxicity at 10 µM stood at 7.59%. Regarding `CN(Cc1noc(C2CC2)n1)C1CCN(CCn2cccn2)C1` (configuration not stated), the cytotoxicity at 10 µM is -4.32%.

Regarding `CN(Cc1ccccn1)C(=O)Nc1cc(C(F)(F)F)c[nH]c1=O`, the cytotoxicity at 10 µM came out at 8.36%. The figure for `Cc1ccc(C(=O)N2C[C@@H]3CN(S(C)(=O)=O)CCO[C@@H]3C2)s1` is -4.75%; for `CN(C)CC1CSCCCN1S(=O)(=O)Cc1cccc(F)c1` (configuration not stated) it is -3.63%; for `CCn1nccc1CNC(=O)C1CCC1` it is -2.17%.

Consider `CCOc1ccccc1CN(CC)Cc1ccc(S(=O)(=O)NC)cc1`, for which the cytotoxicity at 10 µM is -0.943%. Take `CSCC(C)N(C)S(=O)(=O)c1ccc(Cl)cc1C#N` (configuration not stated): the cytotoxicity at 10 µM is -41.5%.

In the case of `CCNc1ncc(C(=O)N(C)CCc2nc3cc(Cl)ccc3[nH]2)cn1`, the cytotoxicity at 10 µM was -45.8%.

On to `N#CC(NC(=O)CC1CCSCC1)c1cnn(-c2ccccc2)c1` (configuration not stated), for which the cytotoxicity at 10 µM was found to be 6.1%. The figure for `COc1coc(C(=O)Nc2nc(C)cs2)cc1=O` is -3.96%. `O=C1[C@H]2CN(C3CCOC3)C[C@H]2CN1c1ccccc1` (some centres not stated): the cytotoxicity at 10 µM is 7.16%. The figure for `O=c1cc(Cn2cncn2)nc2n1CCCN(CC1CCOCC1)C2` is 7.77%; for `Cc1cccc(CN2C[C@@H]3COC[C@]3(COc3cccnc3)C2)n1` it is 11.4%.
